The subject of data set [1] is Internal ribosome entry site (IRES). In words: Inhibition of HCV IRES RNA fragment-mediated translation in human Huh7.5.1 cells treated through microporation 17 hrs prior to infection for 4 hrs measured after 20 hrs by luciferase reporter gene assay. The format is cell-based. Particulars: Hepacivirus hominis; Huh-7. A general note: Reporter assays use an easily measured gene product as a stand-in for the process of interest.

The test system is the same in data set [2]. In words: Inhibition of HCV IRES RNA fragment-mediated translation in human Huh7.5.1 cells treated through microporation 17 hrs prior to infection for 4 hrs measured after 20 hrs by reticulocyte based translation assay. The format is cell-based. Particulars: Hepacivirus hominis; Huh-7.
Data set [3] concerns Hepatitis C virus. Briefly: Antiviral activity against HCV in cell-free system at 100 nM. Particulars: Hepacivirus hominis. The format is functional.
The test system of data set [4] is Hepatitis C virus. In words: Cytotoxicity against HCV infected in human Huh7.5.1 cells treated through microporation for 17 hrs prior to 4 hr infection period measured after 20 hrs postinfection by luciferase assay. The data set is classed as organism-based. To be noted: hepacivirus hominis, huh-7, 20 h.
For data set [5], the system named is Hepatitis C virus. In words: Antiviral activity against HCV infected in human Huh7.5.1 cells at 1000 nM treated through lipofection after 17 hrs of infection by luciferase assay. The data set is classed as functional, Hepacivirus hominis, Huh-7. Summed up:
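Huh7.5.1 cells first infected with HCVcc; after 17 h, ODNs transfected by lipid reagent at 10–1000 nM. Triplicate runs; signal normalised to cell number by WST-1 and expressed as percent of non-specific scrambled ODN control.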

In data set [6] the test system is Hepatitis C virus. Briefly: Antiviral activity against HCV infected in human Huh7.5.1 cells at 100 nM treated through lipofection after 17 hrs of infection by luciferase assay. The format is functional, organism-based. Particulars: Hepacivirus hominis, Huh-7. In a few lines: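 Huh7.5.1 cells were infected with reporter HCVcc (FL-J6/JFH-5/C19Rluc2AUbi construct) without trypsinization. After 17 h, cells were transfected with oligodeoxynucleotide using a lipid reagent (10–1000 nM tested). Replication signal was normalized to cell number by WST-1 and expressed as % of a scrambled-sequence non-specific ODN control. Triplicate.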

Structures are written as SMILES. Calls of active or inactive are those of the source. No cut-off for these calls is given here.

Take `Cc1cn([C@@H]2O[C@H](COP(=O)(O)O[C@H]3[C@@H](O)[C@H](n4ccc(N)nc4=O)O[C@@H]3COP(=O)(O)O[C@H]3C(O)[C@H](n4cnc5c(N)ncnc54)O[C@@H]3COP(=O)(O)O[C@H]3[C@@H](O)[C@H](n4ccc(N)nc4=O)O[C@@H]3COP(=O)(O)O[C@H]3[C@@H](O)[C@H](n4cnc5c(N)ncnc54)O[C@@H]3COP(=O)(O)O[C@H]3[C@@H](O)[C@H](n4cnc5c(N)ncnc54)O[C@@H]3COP(=O)(O)O[C@H]3[C@@H](O)[C@H](n4ccc(N)nc4=O)O[C@@H]3COP(=O)(O)O[C@H]3[C@@H](O)[C@H](n4ccc(N)nc4=O)O[C@@H]3COP(=O)(O)O[C@H]3C[C@H](n4ccc(N)nc4=O)O[C@@H]3COP(=O)(O)OCCCNC(=O)C(CCCc3c[nH]cn3)CCCc3c[nH]cn3)[C@@H](OP(=O)(O)OC[C@H]3O[C@@H](n4cnc5c(N)ncnc54)[C@H](O)[C@@H]3OP(=O)(O)OC[C@H]3O[C@@H](n4ccc(N)nc4=O)C(O)[C@@H]3OP(=O)(O)OC[C@H]3O[C@@H](n4cc(C)c(=O)[nH]c4=O)[C@H](O)[C@@H]3OP(=O)(O)OC[C@H]3O[C@@H](n4ccc(N)nc4=O)[C@H](O)[C@@H]3OP(=O)(O)OC[C@H]3O[C@@H](n4cnc5c(=O)[nH]c(N)nc54)[C@H](O)[C@@H]3OP(=O)(O)OC[C@H]3O[C@@H](n4cnc5c(=O)[nH]c(N)nc54)[C@H](O)[C@@H]3OP(=O)(O)OC[C@H]3O[C@@H](n4cnc(N)cc4=O)[C@H](O)[C@@H]3OP(=O)(O)O)[C@H]2O)c(=O)[nH]c1=O` (stereo partly specified): the outcome in data set [1], in data set [2] and in data set [6] was Active. In data set [3], the result was inactive. Further, the Activity entry in data set [4] was “Non-toxic”; in data set [5], 50%.

(Values after ChEMBL document CHEMBL1151932, “Antiviral effect of ribonuclease conjugated oligodeoxynucleotides targeting the IRES RNA of the hepatitis C virus” (Bioorg Med Chem Lett, 2009).)
